Measurements taken from ChEMBL document CHEMBL4706601, “The endocannabinoid system dual-target ligand N-cycloheptyl-1,2-dihydro-5-bromo-1-(4-fluorobenzyl)-6-methyl-2-oxo-pyridine-3-carboxamide improves disease severity in a mouse model of multiple sclerosis” (Eur J Med Chem, 2020).
The source made the active and inactive calls. The rule behind the calls is not given here.

Legend:
Cannabinoid receptor 2 [1] = target: T1, Cannabinoid receptor 2 (Homo sapiens, UniProt P34972); assay: Competitive antagonist activity at human CB2R expressed in CHO cell membranes assessed as rightward shift of N-cycloheptyl-1,2-dihydro-5-bromo-1-(4-fluoro benzyl)-6-methyl-2-oxo-pyridine-3-carboxamide-induced GTPgammaS binding by measuring fold change in N-cycloheptyl-1,2-dihydro-5-bromo-1-(4-fluoro benzyl)-6-methyl-2-oxo-pyridine-3-carboxamide EC50 at 1000 nM preincubated with compound for 30 mins followed by GTPgammaS addition and measured after 90 mins by [35S]GTPgammaS assay; assay type: functional; settings: Membrane, time 120.0 min
T1 sequence (P34972 whole entry): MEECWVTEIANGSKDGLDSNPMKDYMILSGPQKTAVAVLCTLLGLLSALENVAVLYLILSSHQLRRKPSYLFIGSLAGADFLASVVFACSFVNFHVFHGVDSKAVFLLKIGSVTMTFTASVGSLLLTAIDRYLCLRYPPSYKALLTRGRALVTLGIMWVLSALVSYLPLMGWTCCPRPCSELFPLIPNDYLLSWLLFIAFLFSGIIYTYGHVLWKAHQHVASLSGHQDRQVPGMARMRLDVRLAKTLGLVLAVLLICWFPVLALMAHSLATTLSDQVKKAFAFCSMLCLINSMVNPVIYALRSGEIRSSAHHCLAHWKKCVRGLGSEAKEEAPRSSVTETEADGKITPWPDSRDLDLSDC
In short: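 hCB2 CHO membranes in GTPγS buffer (10 μM GDP, 0.1 nM [35S]GTPγS, pH 7.4) pre-incubated 30 min with antagonist at 300 nM or 1 µM, then agonist or inverse agonist concentration series, 90 min at 30 °C. EC50 and Emax reported with 95% CI; Schild analysis; controls CP55,940 100 nM and AM630 1 μM; ≥3 experiments in triplicate.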

Cannabinoid receptor 2 [2] = target: T1, Cannabinoid receptor 2; assay: Antagonist activity at human CB2R expressed in CHO cell membranes preincubated for 30 mins followed by GTPgammaS addition and measured after 90 mins by [35S]GTPgammaS assay; assay type: functional, Membrane
In short: (§1)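 In-house CHO membranes expressing hCB1 or hCB2 (10 µg) in 50 mM Tris-HCl, 3 mM MgCl2, 0.2 mM EDTA, 100 mM NaCl, 0.5% fatty-acid-free BSA, pH 7.4, with 10 μM GDP and 0.1 nM [35S]GTPγS. Incubated 90 min at 30 °C; antagonist pre-incubated 30 min. Nonspecific binding with 10 μM GTPγS; bound label by filtration and counting; ≥3 experiments in triplicate.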

Cannabinoid receptor 2 [3] = target: T1, Cannabinoid receptor 2; assay: Non-competitive antagonist activity at human CB2R expressed in CHO cell membranes assessed as N-cycloheptyl-1,2-dihydro-1-(4-fluorobenzyl)-6-methyl-2-oxo-5-phenyl-pyridine-3-carboxamide Emax at 100 nM preincubated with compound for 30 mins followed by GTPgammaS addition and measured after 90 mins by [35S]GTPgammaS assay (reference value: -49.9%); assay type: functional; settings: Membrane, filed as antagonist, time 120.0 min
In short: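 hCB2 membranes from stably transfected CHO cells (10 µg) pre-incubated 30 min with antagonist, then an inverse-agonist concentration series added. Buffer: 50 mM Tris-HCl, 3 mM MgCl2, 0.2 mM EDTA, 100 mM NaCl, 0.5% fatty-acid-free BSA, pH 7.4, with 10 µM GDP and 0.1 nM [35S]GTPγS. Incubated 90 min at 30 °C, then filtered. Non-specific binding measured with 10 µM GTPγS. Emax given with 95% CI; at least 3 experiments, each in triplicate.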

Cannabinoid receptor 1 [4] = target: T2, Cannabinoid receptor 1 (Homo sapiens, UniProt P21554); assay: Antagonist activity at human CB1R expressed in CHO cell membranes preincubated for 30 mins followed by GTPgammaS addition and measured after 90 mins by [35S]GTPgammaS assay; assay type: functional, Membrane; in short: as §1
T2 sequence (P21554 whole entry): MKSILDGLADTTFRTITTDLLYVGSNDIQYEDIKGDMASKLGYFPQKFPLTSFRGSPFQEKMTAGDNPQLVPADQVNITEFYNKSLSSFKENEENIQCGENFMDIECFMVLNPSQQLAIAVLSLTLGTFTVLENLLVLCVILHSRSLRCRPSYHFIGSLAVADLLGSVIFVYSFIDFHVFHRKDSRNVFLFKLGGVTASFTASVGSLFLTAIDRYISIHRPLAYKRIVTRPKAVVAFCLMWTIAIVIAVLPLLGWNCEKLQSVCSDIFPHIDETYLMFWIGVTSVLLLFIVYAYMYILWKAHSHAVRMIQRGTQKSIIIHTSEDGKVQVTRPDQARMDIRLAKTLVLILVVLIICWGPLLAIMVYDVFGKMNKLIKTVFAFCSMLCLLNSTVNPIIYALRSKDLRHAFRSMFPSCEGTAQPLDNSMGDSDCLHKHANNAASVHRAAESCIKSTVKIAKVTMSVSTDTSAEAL

[5] = target: Cannabinoid receptor 2 (Mus musculus) (UniProt P47936); assay: Agonist activity at CB2R in LPS induced mouse BV2 cells assessed as IL-6 secretion at 10 uM preincubated for 30 mins followed by LPS stimulation for 4 hrs by ELISA (reference value: 764.7 +/-22.9%); assay type: cell-based; settings: BV-2, filed as agonist, time 270.0 min
Sequence of Cannabinoid receptor 2 (Mus musculus) (P47936 whole entry): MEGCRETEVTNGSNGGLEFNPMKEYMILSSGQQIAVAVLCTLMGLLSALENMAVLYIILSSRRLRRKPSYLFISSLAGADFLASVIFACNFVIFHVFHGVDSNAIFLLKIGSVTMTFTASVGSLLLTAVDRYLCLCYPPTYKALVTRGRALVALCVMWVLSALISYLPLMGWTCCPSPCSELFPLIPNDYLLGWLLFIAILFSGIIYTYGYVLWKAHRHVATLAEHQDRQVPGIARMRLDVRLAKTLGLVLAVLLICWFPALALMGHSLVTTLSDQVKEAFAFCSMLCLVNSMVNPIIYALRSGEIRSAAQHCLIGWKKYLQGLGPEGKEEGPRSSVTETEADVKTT
In short: (§2)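 BV-2 murine microglia grown in high-glucose DMEM with 10% FBS. Treatments in FBS-free medium: test agonist 10 μM for 30 min, then LPS 5 μg/ml for 4 h; SR144528 10 μM given 15 min before agonist. DMSO ≤0.1% final. Medium spun 10 min at 1000×g; IL-1β, IL-6, IL-10 quantified by ELISA; three independent experiments in duplicate.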

Mus musculus [6] = assay: Antinociceptive activity in CD-1 albino mouse model of oxaliplatin-induced neuropathic pain assessed as decrease in pain-related behaviour by measuring efficacy onset and time duration at 5 to 50 mg/kg, po treated on day 15 post oxaliplatin treatment and measured after 15 to 75 mins post dose by cold plate test; assay type: functional; settings: dose 5-50 mg/kg; time 15-75 min
In short: (§3)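 Male CD-1 mice (22-25 g) given oxaliplatin 2.4 mg/kg i.p. in 5% glucose on days 1-2, 5-9, 12-14; tested day 15. Compound in 1% carboxymethylcellulose orally at 5, 10, 20, 50 mg/kg. Cold plate licking latency at 15, 30, 45, 60, 75 min post dose. Selective CB1R and CB2R antagonists co-tested. 16 mice per treatment across 2 sessions; one-way ANOVA with Bonferroni.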

[7] = target: Cannabinoid receptor 1 (Rattus norvegicus) (UniProt P20272); assay: Agonist activity at CB1R in Sprague-Dawley rat hippocampal synaptosomes assessed as inhibition of 4-AP evoked glutamate release at 10 uM preincubated for 8 mins followed by 4-AP addition in presence of 1 uM CB2R antagonist, SR144528 by HPLC analysis; assay type: subcellular; settings: Hippocampus, filed as agonist
Sequence of Cannabinoid receptor 1 (Rattus norvegicus) (P20272 whole entry, the tested form may be a part): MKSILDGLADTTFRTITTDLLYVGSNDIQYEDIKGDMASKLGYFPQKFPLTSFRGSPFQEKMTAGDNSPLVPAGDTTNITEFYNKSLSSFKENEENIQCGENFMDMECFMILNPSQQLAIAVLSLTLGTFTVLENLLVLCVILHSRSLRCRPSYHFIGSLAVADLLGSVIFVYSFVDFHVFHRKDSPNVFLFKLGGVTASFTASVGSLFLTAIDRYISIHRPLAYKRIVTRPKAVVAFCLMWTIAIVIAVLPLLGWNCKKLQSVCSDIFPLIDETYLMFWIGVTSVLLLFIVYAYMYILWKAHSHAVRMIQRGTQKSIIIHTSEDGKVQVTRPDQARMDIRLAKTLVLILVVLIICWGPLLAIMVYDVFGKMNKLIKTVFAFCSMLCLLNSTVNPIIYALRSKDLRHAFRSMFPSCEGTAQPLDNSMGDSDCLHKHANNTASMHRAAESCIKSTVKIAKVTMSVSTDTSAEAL
In short: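 Rat (male Sprague Dawley, 200-250 g) hippocampal synaptosomes from Percoll gradient, superfused at 37 °C (0.5 ml/min); 4-AP 600 μM for 2 min. Compounds and antagonists (SR141716A, SR144528, 1 μM) added 8 min before 4-AP and kept during it; basal effects tested by 2-min exposure alone. Endogenous glutamate by HPLC as pmol/mg protein; overflow = stimulated minus basal in control chambers; n = 3–9, triplicate.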

Mus musculus [8] = assay: In vivo agonist activity at CB1R in C57BL/6J mouse assessed as functional CB1R level in brain at 10 mg/kg, ip after 20 days by [35S]GTPgammaS assay; assay type: organism-based; settings: time 20.0 day
In short: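 After 20 days of EAE treatment, half-brain membranes (20 µg) pre-incubated 30 min at 37 °C with adenosine deaminase 0.5 units/mL, 30 μM GDP, 0.2 nM [35S]GTPγS at pH 7.4. Stimulated by CP55,940 1 μM, SR141716A 1 μM, both, or vehicle for 1 h at 30 °C; nonspecific with 10 μM GTPγS; expressed as % of vehicle control.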

Mus musculus [9] = assay: (§4) Antinociceptive activity in orally dosed CD-1 albino mouse model of oxaliplatin-induced neuropathic pain assessed as decrease in pain-related behaviour treated on day 15 post oxaliplatin treatment and measured after 15 to 75 mins post dose by cold plate test; assay type: functional, organism-based; settings: dose 5-50 mg/kg, time 15-75 min; in short: as §3
Mus musculus [10] = assay: as §4, with “in” for “in orally dosed”, “behaviour at 10 mg/kg, po pretreated with CB2R antagonist, SR144528 for 15 mins before compound addition” for “behaviour”; assay type: functional, organism-based; settings: time 15-75 min; in short: as §3
Mus musculus [11] = assay: as §4, with “in” for “in orally dosed”, “behaviour at 10 mg/kg, po pretreated with CB1R antagonist, SR141716A for 15 mins before compound addition” for “behaviour”; assay type: functional, organism-based; settings: time 15-75 min; in short: as §3
Cannabinoid receptor 1 [12] = target: T2, Cannabinoid receptor 1; assay: Agonist activity at human CB1R expressed in CHO cell membranes after 90 mins by [35S]GTPgammaS assay; assay type: functional, Membrane; in short: as §1
Mus musculus [13] = assay: Antiinflammatory activity in MOG (35 to 55 residues)/pertussis toxin-induced experimental autoimmune encephalomyelitis C57BL/6J mouse model assessed as reduction in clinical scores at 10 mg/kg, ip dosed once daily for 20 days starting from day 10 to 16 post immunization and measured from 2 to 4 days post treatment; assay type: functional; settings: time 2-4 day
In short: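 Active EAE in mice: 200 µg MOG35-55 in CFA (4 mg/ml M. tuberculosis) s.c. at hips and tail root, plus pertussis toxin 300 ng i.p. after immunization and 48 h later. Daily i.p. dosing (DMSO vehicle) for 20 days from each mouse's onset (day 10–16); onset = day 1. Daily clinical score; multiple t-tests with Holm-Sidak.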

[14] = target: Cannabinoid receptor 2 (Mus musculus) (UniProt P47936); assay: Agonist activity at CB2R in LPS induced mouse BV2 cells assessed as reduction in IL-6 secretion at 10 uM preincubated with CB2R antagonist, SR144528 for 15 mins followed by compound additon for 30 mins after LPS stimulation for 4 hrs by ELISA; assay type: cell-based; settings: BV-2, time 270.0 min; in short: as §2

Work on `COc1ccc(-c2cc(C(=O)NC3CCCCCC3)c(=O)n(Cc3ccc(F)cc3)c2C)cc1` yielded a fold change (FC) (Cannabinoid receptor 2 [1]) of 70, an EC50 (Cannabinoid receptor 2 [2]) of 0.17 µM and an Emax (Cannabinoid receptor 2 [3]) of -36.3%. For the same compound, the EC50 (Cannabinoid receptor 1 [4]) was 0.27 µM.

With `Cc1c(Br)cc(C(=O)NC2CCCCCC2)c(=O)n1Cc1ccc(F)cc1` the Activity [5] was 27.8%, the Time (Mus musculus [6]) was 15 min and the Activity [7] was “Active”. For the same compound, the Activity (Mus musculus [8]) was “inactive”, the Activity (Mus musculus [9]) was “Dose-dependent effect” and the Activity (Mus musculus [10]) was “inactive”. The Activity (Mus musculus [11]) was “inactive”, the EC50 (Cannabinoid receptor 1 [12]) was 0.0561 µM and the inhibition in vivo at 10 mg/kg (Mus musculus [13]) was 30%. The Activity [14] was “inactive”.
